In ChEMBL document CHEMBL3085734, “Indole diterpene alkaloids as novel inhibitors of the Wnt/β-catenin pathway in breast cancer cells” (Eur J Med Chem, 2013):
Activity calls are given as the source filed them. The calls are words filed in the database; no cut-off is given here.

What was measured:
MDA-MB-231 [1] = experiment: Inhibition of Wnt/beta-catenin signaling pathway in human MDA-MB-231 cells assessed as decrease in expression of beta-catenin level at 48.2 uM after 48 hrs by DAPI staining-based confocal laser scanning microscopy; assay type: cell-based
Outline: (§1)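 MDA-MB-231 cells seeded at 5×10⁴/chamber and attached overnight in 10% FBS. Treated 48 h in 0.5% FBS medium. Cells fixed in −20°C methanol and blocked with 2% BSA-TBST. Stained with anti-total β-catenin (1:300, overnight at 4°C), then Alexa Fluor 594 secondary, with DAPI counterstain. Confocal imaging at 200X; red intensity compared with untreated control. Duplicate chambers, experiments repeated at least three times.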

Mus musculus [2] = experiment: Toxicity in CD-1 mouse assessed as incidence of tremor at 19.6 mg/kg, ip measured every 10 to 15 mins for 8 hrs up to day 14; assay type: organism-based; parameters: dose 19.6 mg/kg, route intraperitoneal; settings: in vivo
Outline: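 Male CD-1 mice (18–22 g), housed individually. Compounds given ip in DMSO diluted with saline (DMSO ≤2.0 µL/g). Up-and-Down Procedure per EPA 870.1100: sigma 0.33, starting dose 1.92 mg/kg, changed in 3.2-fold steps by tremor response, range 0.19–19.6 mg/kg. Observed every 10–15 min for 1 h, hourly for 8 h, then daily to day 14. Tremor EC50 calculated with AOT425StatPgm.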

MCF7 = experiment: Antiproliferative activity against human MCF7 cells after 72 hrs by MTT assay; assay type: functional, cell-based; settings: MCF7, 72 h
Outline: (§2)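 Seeding: MCF-7 at 10×10³ and MDA-MB-231 at 8×10³ cells/well, attached overnight. Medium: serum-free RPMI for MCF-7 and RPMI with 5% FBS for MDA-MB-231, with graded compound doses, for 72 h at 37°C. Readout: MTT (1 mg/mL) for 4 h, formazan dissolved in DMSO, absorbance at 570 nm. Cell numbers taken from a standard curve as % survival versus DMSO. IC50 obtained by nonlinear regression. Final DMSO ≤0.2%.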

MDA-MB-231 [3] = experiment: Antiproliferative activity against human MDA-MB-231 cells after 72 hrs by MTT assay; assay type: functional, cell-based; settings: MDA-MB-231, 72 h; outline: as §2
[4] = molecular target: Calcium-activated potassium channel slo-1 (Caenorhabditis elegans, UniProt Q95V25); experiment: Inhibition of wild type L4 larval stage of Caenorhabditis elegans N2 bristol BK channel assessed as induction of reversal locomotion at 1 uM after 42 hrs
Outline: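 30–40 synchronized L1 larvae of wild-type N2 placed on OP50-seeded NGM plates containing 1.0 µM compound or DMSO. Incubated 42 h at 20°C. L4 worms then moved to unseeded NGM and acclimatized 1 min before reversals were counted, at least 10 worms per treatment. slo-1(js379) strain NM1968 served as positive control.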

MDA-MB-231 [5] = experiment: Antimigratory activity against human MDA-MB-231 cells after 24 hrs by wound-healing assay; assay type: functional, cell-based; settings: MDA-MB-231, 24 h
Outline: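 Confluent MDA-MB-231 monolayers scratched with a pipette tip, then washed. Compounds added in 0.5% FBS medium, in triplicate, for 24 h. Cells then fixed and stained with Diff-Quick. Cells that migrated into the wound were counted in at least five random fields at 400X.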

MDA-MB-231 [6] = experiment: Antiinvasive activity against human MDA-MB-231 cells at 7.5 to 15 uM after 24 hrs by cultrex BME assay
Mus musculus [7] = experiment: Toxicity in CD-1 mouse assessed as incidence of tremor at 1.92 mg/kg, ip measured every 10 to 15 mins for 8 hrs up to day 14; assay type: organism-based; parameters: dose 1.92 mg/kg, route intraperitoneal; settings: in vivo
Outline: (§3)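 Male CD-1 mice (18–22 g), housed singly 3 days beforehand, given a single i.p. dose of DMSO stock diluted in saline (DMSO ≤2.0 µL/g); vehicle controls. Up-and-Down Procedure per EPA 870.1100 (sigma 0.33): start 1.92 mg/kg, then ×3.2 up or down according to tremor response, range 0.19–19.6 mg/kg. Tremors scored over 14 days; EC50 from AOT425StatPgm.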

Mus musculus [8] = experiment: Toxicity in CD-1 mouse assessed as incidence of tremor at 0.19 mg/kg, ip measured every 10 to 15 mins for 8 hrs up to day 14; assay type: organism-based; parameters: dose 0.19 mg/kg, route intraperitoneal; settings: in vivo; outline: as §3
Mus musculus [9] = experiment: Toxicity in CD-1 mouse assessed as incidence of tremor at 0.60 mg/kg, ip measured every 10 to 15 mins for 8 hrs up to day 14; assay type: organism-based; parameters: dose 0.6 mg/kg, route intraperitoneal; settings: in vivo, 0.6 mg/kg; outline: as §3
MDA-MB-231 [10] = experiment: Inhibition of Wnt/beta-catenin signaling pathway in human MDA-MB-231 cells assessed as decrease in expression of beta-catenin level at 9.6 uM after 48 hrs by DAPI staining-based confocal laser scanning microscopy; assay type: cell-based
Outline: (§4)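 MDA-MB-231 cells, 5 × 10^4 per chamber (2 replicates/group), attached overnight in 10% FBS medium, then treated 48 h in 0.5% FBS medium (final DMSO ≤0.2%). Methanol-fixed at −20 °C, blocked in 2% BSA-TBST, anti-total β-catenin (1:300, overnight 4 °C), Alexa Fluor 594 secondary, DAPI counterstain. Confocal imaging at 200X; red intensity compared with vehicle; ≥3 independent repeats.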

Mus musculus [11] = experiment: Toxicity in ip dosed CD-1 mouse assessed as incidence of tremor measured every 10 to 15 mins for 8 hrs up to day 14; assay type: organism-based; outline: as §3
MDA-MB-231 [12] = experiment: Inhibition of Wnt/beta-catenin signaling pathway in human MDA-MB-231 cells assessed as decrease in expression of beta-catenin level at 7.6 uM after 48 hrs by DAPI staining-based confocal laser scanning microscopy; assay type: cell-based; outline: as §1
[13] = Inhibition of Wnt/beta-catenin signaling pathway in mouse C2C12 cells assessed as induction of nuclear translocation of beta-catenin after 24 hrs by propidium iodide staining-based laser scanning cytometry; assay type: cell-based; settings: C2C12, 24 h
MDA-MB-231 [14] = experiment: Inhibition of Wnt/beta-catenin signaling pathway in human MDA-MB-231 cells assessed as decrease in expression of beta-catenin level at 8 uM after 48 hrs by DAPI staining-based confocal laser scanning microscopy; assay type: cell-based; outline: as §4
MDA-MB-231 [15] = experiment: Inhibition of Wnt/beta-catenin signaling pathway in human MDA-MB-231 cells assessed as decrease in expression of beta-catenin level at 19 uM after 48 hrs by DAPI staining-based confocal laser scanning microscopy; assay type: cell-based; outline: as §4

Chain of Calcium-activated potassium channel slo-1 (Q95V25 whole entry): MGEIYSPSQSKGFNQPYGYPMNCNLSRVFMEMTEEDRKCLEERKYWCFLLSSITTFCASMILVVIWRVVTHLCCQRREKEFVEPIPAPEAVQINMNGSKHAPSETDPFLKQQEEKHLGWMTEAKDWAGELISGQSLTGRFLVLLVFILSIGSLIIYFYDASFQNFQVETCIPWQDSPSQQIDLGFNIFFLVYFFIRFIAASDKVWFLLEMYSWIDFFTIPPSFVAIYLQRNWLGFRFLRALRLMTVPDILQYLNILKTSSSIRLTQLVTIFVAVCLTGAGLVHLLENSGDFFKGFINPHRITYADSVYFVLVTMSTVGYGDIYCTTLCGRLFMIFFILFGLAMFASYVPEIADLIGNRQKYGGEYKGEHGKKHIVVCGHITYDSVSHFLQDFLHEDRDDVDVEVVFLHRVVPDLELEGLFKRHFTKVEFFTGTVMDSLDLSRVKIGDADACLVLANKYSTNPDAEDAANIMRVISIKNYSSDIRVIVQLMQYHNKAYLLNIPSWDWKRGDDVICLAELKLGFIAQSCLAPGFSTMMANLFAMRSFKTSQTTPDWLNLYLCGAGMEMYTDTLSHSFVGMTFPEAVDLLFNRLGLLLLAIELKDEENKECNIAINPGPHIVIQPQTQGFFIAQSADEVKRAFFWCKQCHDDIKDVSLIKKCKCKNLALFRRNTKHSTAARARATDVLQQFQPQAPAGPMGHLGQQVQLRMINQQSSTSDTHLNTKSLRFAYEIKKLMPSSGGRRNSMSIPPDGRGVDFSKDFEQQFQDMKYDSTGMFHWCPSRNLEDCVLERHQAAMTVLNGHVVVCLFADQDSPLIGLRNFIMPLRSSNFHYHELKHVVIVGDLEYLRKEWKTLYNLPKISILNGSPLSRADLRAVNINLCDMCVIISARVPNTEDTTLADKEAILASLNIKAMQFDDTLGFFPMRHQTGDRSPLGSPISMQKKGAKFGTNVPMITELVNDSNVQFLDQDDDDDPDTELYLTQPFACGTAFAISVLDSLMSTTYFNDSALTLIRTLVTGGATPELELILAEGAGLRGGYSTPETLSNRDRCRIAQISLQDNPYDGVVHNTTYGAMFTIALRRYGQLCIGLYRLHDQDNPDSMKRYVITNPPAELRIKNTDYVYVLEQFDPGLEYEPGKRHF

C=C1Cc2c(Cl)cc3[nH]c4c5c3c2[C@@]2(O)[C@@H]1C[C@H]2C(C)(C)O[C@H]5[C@@H]1CC[C@@]2(O)[C@@]35O[C@@H]3[C@H](O)O[C@H]5CC[C@]2(C)[C@@]41C
inhibition (MDA-MB-231 [1]): Active
Activity (Mus musculus [2]): ND(Insoluble)
IC50 (MCF7): 13.3 µM
IC50 (MDA-MB-231 [3]): 43.8 µM
inhibition (INH) [4]: Not Active
IC50 (MDA-MB-231 [5]): 48.2 µM
Activity (MDA-MB-231 [6]): Active

C=C(C)[C@H]1O[C@H]2CC[C@@]3(C)[C@@](O)(CC[C@H]4[C@@H]5OC(C)(C)[C@@H]6C[C@@H]7C(=C)Cc8c(Br)cc9[nH]c(c5c9c8[C@@]76O)[C@@]43C)[C@]23O[C@@H]3[C@H]1O
Activity (Mus musculus [7]): Toxic
Activity (Mus musculus [8]): Non-toxic
Activity (Mus musculus [9]): Toxic
inhibition (MDA-MB-231 [10]): Active
inhibition (INH) [4]: Not Active
EC50 (Mus musculus [11]): 0.32 mg/kg

C=C(C)[C@H]1O[C@H]2CC[C@@]3(C)[C@@](O)(CC[C@H]4[C@@H]5OC(C)(C)[C@@H]6C[C@@H]7C(=C)Cc8c(Cl)cc9[nH]c(c5c9c8[C@@]76O)[C@@]43C)[C@]23O[C@@H]3[C@H]1OC
IC50 (MCF7): 22.7 µM
IC50 (MDA-MB-231 [3]): > 50 µM
IC50 (MDA-MB-231 [5]): > 50 µM
Activity (MDA-MB-231 [6]): Active

CC(C)(O)[C@@H]1CC[C@]2(C)[C@H](CC[C@@]3(C)[C@H]2CC[C@H]2Cc4c([nH]c5ccccc45)[C@@]23C)O1 [PASPALINE]
inhibition (MDA-MB-231 [12]): Active
inhibition (INH) [4]: Not Active

C=C(C)[C@H]1O[C@H]2CC[C@@]3(C)[C@@](O)(CC[C@H]4[C@@H]5OC(C)(C)[C@@H]6C[C@@H]7C(=C)Cc8c(Cl)cc9[nH]c(c5c9c8[C@@]76O)[C@@]43C)[C@]23O[C@@H]3[C@H]1OC(=O)c1ccccc1
Activity (Mus musculus [2]): ND(Insoluble)
IC50 (MCF7): > 50 µM
IC50 (MDA-MB-231 [3]): 13.8 µM
inhibition (INH) [4]: Not Active
IC50 (MDA-MB-231 [5]): > 50 µM
Activity (MDA-MB-231 [6]): Active

C=C(C)[C@H]1O[C@H]2CC[C@@]3(C)[C@@](O)(CC[C@H]4[C@@H]5OC(C)(C)[C@@H]6C[C@@H]7C(=C)Cc8c(Cl)cc9c(c5c(n9Cc5cccc(OC)c5)[C@@]43C)c8[C@@]76O)[C@]23O[C@@H]3[C@H]1OCc1cccc(OC)c1
IC50 (MCF7): > 50 µM
IC50 (MDA-MB-231 [3]): > 50 µM
IC50 (MDA-MB-231 [5]): > 50 µM
Activity (MDA-MB-231 [6]): Active

C=C(C)[C@H]1O[C@H]2CC[C@@]3(C)[C@@](O)(CC[C@H]4[C@@H]5OC(C)(C)[C@@H]6C[C@@H]7C(=C)Cc8c(Cl)cc9[nH]c(c5c9c8[C@@]76O)[C@@]43C)[C@]23O[C@@H]3[C@H]1OCc1ccccc1
IC50 (MCF7): > 50 µM
IC50 (MDA-MB-231 [3]): > 50 µM
IC50 (MDA-MB-231 [5]): > 50 µM

C=C(C)[C@H]1O[C@H]2CC[C@@]3(C)[C@@](O)(CC[C@H]4[C@@H]5OC(C)(C)[C@@H]6C[C@@H]7C(=C)Cc8c(Cl)cc9c(c5c(n9C)[C@@]43C)c8[C@@]76O)[C@]23O[C@@H]3[C@H]1O
IC50 (MDA-MB-231 [3]): > 50 µM
IC50 (MDA-MB-231 [5]): > 50 µM
Activity (MDA-MB-231 [6]): Active

C=C1Cc2c(Br)cc3[nH]c4c5c3c2[C@H]2[C@@H]1C[C@H]2C(C)(C)O[C@H]5[C@@H]1CC[C@@]2(O)[C@@]35O[C@@H]3[C@@H](O)[C@@H](C(=C)C)O[C@H]5CC[C@]2(C)[C@@]41C
Activity (Mus musculus [2]): Toxic
Activity (Mus musculus [9]): Non-toxic
EC50 (Mus musculus [11]): 3.43 mg/kg

C=C1Cc2c(Cl)cc3[nH]c4c5c3c2[C@@]2(O)[C@@H]1C[C@H]2C(C)(C)O[C@H]5[C@@H]1CC[C@@]2(O)[C@@]35O[C@@H]3[C@@](O)(/C=C(/C)COC(C)=O)O[C@H]5CC[C@]2(C)[C@@]41C
IC50 (MCF7): 32.3 µM
IC50 (MDA-MB-231 [3]): 10 µM
IC50 (MDA-MB-231 [5]): > 50 µM

C=C(C)[C@H]1O[C@H]2CC[C@@]3(C)[C@@](O)(CC[C@H]4[C@@H]5OC(C)(C)[C@H]6C[C@@H]7C(=C)Cc8c(Cl)cc9[nH]c(c5c9c8[C@@]76O)[C@@]43C)[C@@]23O[C@H]3[C@H]1O [PENITREM A]
EC50 [13]: 0.98 µM
IC50 (MCF7): 11.9 µM
IC50 (MDA-MB-231 [3]): 9.8 µM
inhibition (MDA-MB-231 [14]): Active
IC50 (MDA-MB-231 [5]): 8.7 µM
Activity (MDA-MB-231 [6]): Active

C=C(C)[C@H]1O[C@H]2CC[C@@]3(C)[C@@](O)(CC[C@H]4[C@@H]5OC(C)(C)[C@H]6C[C@@H]7C(=C)Cc8c(Cl)cc9[nH]c(c5c9c8[C@@]76O)[C@@]43C)[C@]23O[C@@H]3[C@H]1O [PENITREM A]
Activity (Mus musculus [7]): Toxic
Activity (Mus musculus [8]): Non-toxic
inhibition (INH) [4]: Active

C=C(C)[C@H]1O[C@H]2CC[C@@]3(C)[C@@](O)(CC[C@H]4[C@@H]5OC(C)(C)[C@@H]6C[C@@H]7C(=C)Cc8c(Cl)cc9c(c5c(n9C)[C@@]43C)c8[C@@]76O)[C@]23O[C@@H]3[C@H]1OC
Activity (Mus musculus [2]): ND(Insoluble)
IC50 (MCF7): > 50 µM
IC50 (MDA-MB-231 [3]): > 50 µM
inhibition (INH) [4]: Not Active
IC50 (MDA-MB-231 [5]): > 50 µM
Activity (MDA-MB-231 [6]): Active

C=C(C)[C@H]1O[C@H]2CC[C@@]3(C)[C@@](O)(CC[C@H]4[C@@H]5OC(C)(C)[C@@H]6C[C@@H]7C(=C)Cc8c(Cl)cc9[nH]c(c5c9c8[C@@]76OO)[C@@]43C)[C@]23O[C@@H]3[C@H]1O
IC50 (MCF7): > 50 µM
IC50 (MDA-MB-231 [3]): > 50 µM
IC50 (MDA-MB-231 [5]): > 50 µM
Activity (MDA-MB-231 [6]): Active

CC(C)=CCC[C@]1(C)[C@@H](O)CC[C@@]2(C)[C@H]1CC[C@H]1Cc3c([nH]c4ccccc34)[C@@]12C [EMINDOLE SB]
inhibition (MDA-MB-231 [15]): Active
inhibition (INH) [4]: Not Active
